One may read the pIC50 as −log10 of the IC50, conventionally taken in molar units.

pIC50: −log10 of the molar value. The source made the active and inactive calls. No cut-off for these calls is given here.

This is an account of results in ChEMBL document CHEMBL4673249, “Anticancer Effects of Honokiol via Mitochondrial Dysfunction Are Strongly Enhanced by the Mitochondria-Targeting Carrier Berberine” (J Med Chem, 2020).

For data set [1], the system named is HepG2. The experiment in a line: Induction of apoptosis in human HepG2 cells assessed as necrotic cells at 2 uM after 24 hrs by annexin V/propidium iodide staining based flow cytometric analysis (reference value: 0.11%). Type of data set: functional.
The test system of data set [2] is HepG2. The data set can be described thus: Induction of apoptosis in human HepG2 cells assessed as increase in cleaved-caspase 3 protein expression at 1 to 4 uM after 24 hrs by Western blot analysis. The class given is functional, cell-based. As to conditions: dose 1-4 µM. The method in brief: (§1)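 HepG2 cells lysed in RIPA on ice for 20 min; protein measured by BCA. Lysates run on 10% SDS-PAGE and transferred to PVDF. Membranes blocked in 5% nonfat milk/TBST for 2 h, incubated with primary antibodies overnight at 4 °C, then HRP secondary antibody; bands detected by ECL.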
On the technique in general: A western blot detects proteins with antibodies after separation by electrophoresis.

Data set [3] relates to PANC-1. The data set can be described thus: Antiproliferative activity against human PANC1 cells assessed as reduction in cell viability after 48 hrs by MTT assay. As to conditions: PANC-1, 48 h. The class given is functional, cell-based. The method in brief: (§2)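 Cell lines grown at 37 °C in 5% CO2: A2780, A549, HL7702 and PC3 in RPMI 1640; HT29 in McCoy's 5A; HepG2 and PANC-1 in DMEM; all media with 10% FBS and penicillin/streptomycin. Cells seeded and left overnight, then exposed to compound for 48 h. MTT (5 mg/mL solution) added for 4 h at 37 °C, formazan dissolved in DMSO, absorbance read at 570 nm. IC50 taken from viability; run in triplicate.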

Data set [4] deals with HepG2. The experiment in a line: Induction of cell death in human HepG2 cells at 3 uM after 12 hrs in presence of Nec-1 by MTT assay. Type of data set: functional, cell-based. In a few lines:
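HepG2 cells pretreated with Nec-1 (30 μM) for 2 h, then given 3 μM. Viability measured by MTT with absorbance read at 570 nm.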

Data set [5] concerns HepG2. The data set can be described thus: Induction of mitochondrial morphological changes in human HepG2 cells assessed as dilation of mitochondria by measuring vacuoles at 3 uM measured up to 30 hrs […] by TEM analysis. As to conditions: time hrs <=30. The class given is functional, cell-based. In a few lines: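 HepG2 cells given 3 μM for 15 h or 30 h, then fixed in 2.5% glutaraldehyde at 4 °C overnight. Dehydrated through graded alcohols, embedded in resin and examined by transmission electron microscopy.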

Data set [6] deals with HepG2. The data set can be described thus: Induction of apoptosis in human HepG2 cells assessed as increase in cleaved-caspase 9 protein expression at 1 to 4 uM after 24 hrs by Western blot analysis. As to conditions: dose 1-4 µM. Type of data set: functional, cell-based. The method in brief: as §1
Data set [7] relates to HepG2. The experiment in a line: Antiproliferative activity against human HepG2 cells assessed as reduction in cell viability after 48 hrs by MTT assay. Type of data set: functional, cell-based. As to conditions: HepG2, 48 h. The method in brief:
as §2
Background: Tetrazolium assays rely on reduction of a dye to a coloured formazan, in cell work by metabolically active cells.

Another data set has as its system A2780. The experiment in a line: Antiproliferative activity against human A2780 cells assessed as reduction in cell viability after 48 hrs by MTT assay. The class given is functional, cell-based. As to conditions: A2780, 48 h. The method in brief:
as §2

The next data set relates to A549. The experiment in a line: Induction of morphological changes in human A549 cells assessed as accumulation of cytoplasmic vacuoles at 4 uM after 24 hrs by optical microscopic method. The class given is functional, cell-based.
For data set [8], the system named is HepG2. The data set can be described thus: Induction of apoptosis in human HepG2 cells assessed as viable cells at 4 uM after 24 hrs by annexin V/propidium iodide staining based flow cytometric analysis (reference value: 95.3%). As to conditions: read-out: Activity. The class given is functional. Background: In flow cytometry, cells or beads pass a laser one at a time.

Data set [9] can be described thus: Selectivity ratio of IC50 for antiproliferative activity against human L02 cells to IC50 for antiproliferative activity human HepG2 cells. The class given is toxicity, cell-based. As to conditions: L02 cells and HepG2 cells, read-out: Ratio IC50. In a few lines:
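MTT assay after 48 h drug exposure. Cells seeded overnight, MTT (5 mg/mL stock) added for 4 h at 37 °C, formazan dissolved in DMSO, absorbance read at 570 nm. IC50 taken from viability, repeated in triplicate, and the IC50 ratio calculated.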

Data set [10] deals with HepG2. The data set can be described thus: Induction of mitochondrial dysfunction in human HepG2 cells assessed as decrease in mitochondrial membrane […] at 1 to 4 uM after 24 hrs by JC-1 staining based flow cytometric analysis. Type of data set: functional, cell-based. As to conditions: dose 1-4 µM. The method in brief: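 HepG2 cells in 6-well plates treated for 24 h at 37 °C, then trypsinized. Stained with JC-1 at a final 2.5 μg/mL for 30 min, washed three times, resuspended in PBS and read by flow cytometry.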

Data set [11] concerns HepG2. The data set can be described thus: Induction of apoptosis in human HepG2 cells assessed as early apoptotic cells at 4 uM after 24 hrs in presence of z-VAD-fmk by annexin V/propidium iodide staining based flow cytometric analysis (reference value: 0.86%). Type of data set: functional.
Data set [12] in a line: Ratio of HN drug uptake to test compound drug uptake in human HepG2 cells mitochondria at 5 uM after 12 hrs by HPLC analysis. The class given is ADME. As to conditions: hepg2, 12 h. The method in brief: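 HepG2 cells treated with 5 μM compound or honokiol for 12 h. Mitochondria isolated with a kit by centrifugation at 600g then 11000g, 4 °C, 10 min each. Whole-cell and mitochondrial drug measured by HPLC on a C18 column, methanol-0.1% acetic acid (80:20), at 265 nm (derivative) and 210 nm (honokiol). Run thrice.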

In data set [13] the test system is HepG2. The experiment in a line: Induction of morphological changes in human HepG2 cells assessed as accumulation of vacuoles at 3 uM after 24 hrs in presence of 3-MA by microscopic method. Type of data set: functional, cell-based. In a few lines: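 HepG2 cells given 3 μM compound for 24 h with chloroquine (10 μM) or 3-methyladenine (1 mM). Vacuolization and viability examined, viability by MTT.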

Data set [14] has as its system HepG2. The data set can be described thus: Induction of apoptosis in human HepG2 cells assessed as viable cells at 4 uM after 24 hrs in presence of z-VAD-fmk by annexin V/propidium iodide staining based flow cytometric analysis (reference value: 92.8%). As to conditions: read-out: Activity. The class given is functional.
In data set [15] the test system is PANC-1. The data set can be described thus: Induction of morphological changes in human PANC-1 cells assessed as accumulation of cytoplasmic vacuoles at 4 uM after 24 hrs by optical microscopic method. The class given is functional, cell-based. The method in brief: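 Cells grown at 37 °C, 5% CO2 in media with 10% FBS and penicillin/streptomycin, then treated with compound. Cytoplasmic vacuoles judged by optical microscopy. Time course at 4 μM, or 10 h exposure across increasing concentrations.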

The nature of data set [16]: Drug localization n human HepG2 cells mitochondria by MitoTracker staining based confocal microscopic analysis. Type of data set: ADME. In a few lines:
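HepG2 cells in glass-bottom dishes were exposed to compound, then stained with 150 nM MitoTracker Red CMXRos for 20 min. Compound's own blue fluorescence imaged against the red mitochondrial signal by confocal microscopy.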

As to `C=CCc1ccc(O)c(-c2ccc(OCCCCCc3c4[n+](cc5c(OC)c(OC)ccc35)CCc3cc5c(cc3-4)OCO5)c(CC=C)c2)c1.[I-]`, the Activity amounted to 0.13% with HepG2 [1] and 6.59% in the data set on HepG2 [11]. Moreover, the result in the data set on HepG2 [2], with HepG2 [4], in the data set with HepG2 [5], in the data set with HepG2 [6], in the data set on A549 and with HepG2 [10] was Active. Further, the result with HepG2 [13] and with PANC-1 [15] was Active. Also, the results for the negative logarithm of the IC50 (pIC50) with PANC-1 [3], with HepG2 [7] and in the data set on A2780 were 5.48, 5.79 and 5.65, respectively. Besides, the viability at 4 µM in the data set on HepG2 [8] stood at 73.3%; in the data set with HepG2 [14], 73%. Besides, in data set [9], the selectivity ratio came to 2.8. In addition, the Ratio in [12] was 3.7. Besides, the Drug uptake entry in data set [16] is “Active”.
